# Experimental data: ChEMBL document CHEMBL4725333, “Carbazole-based fluorescent probes for G-quadruplex DNA targeting with superior selectivity and low cytotoxicity” (Bioorg Med Chem, 2020)
# Activity calls are given as the source filed them. The rule behind the calls is not given here.
# Legend:
# [1] = system: Quadruplex DNA; assay: Binding affinity to human c-myc G-quadruplex DNA assessed as increase in fluorescence in presence of c-myc at 1 uM by fluorescence titration analysis; assay type: nucleic-acid assay
# Procedure, shortened: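 Probe at 1 µM in 10 mM Tris-HCl, 60 mM KCl, pH 7.4, titrated stepwise with c-myc G-quadruplex DNA (0–3 µM). Emission monitored near 545–547 nm, and F/F₀ of integral fluorescence fitted to an independent-site model. Linear range 0–0.8 µM DNA; detection limit from LOD = 3σ/k.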
# [2] = system: Quadruplex DNA; assay: Binding affinity to human c-myc G-quadruplex DNA in Tris Hcl buffer assessed as fluorescence lifetime of compound at 400 nm at pH 7.4 by fluorescence emission analysis (Rvb (absence of c-myc G-quadruplex DNA ) = 0.513 ns); assay type: nucleic-acid assay
# [3] = system: Quadruplex DNA; assay: Binding affinity to human c-myc G-quadruplex DNA uM by circular dichroism spectroscopy; assay type: nucleic-acid assay
# Procedure, shortened: (§1)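 CD titration of c-myc G-quadruplex DNA (5 µM) with 0–2 equivalents of probe, in 10 mM Tris-HCl, 60 mM KCl, pH 7.4.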
# [4] = system: Quadruplex DNA; assay: Effect on topology of human c-myc G-quadruplex DNA assessed as change in conformation at 245 nm at DNA to compound ratio of 1:1 by circular dichroism spectroscopy; assay type: nucleic-acid assay; procedure, shortened: as §1
# [5] = system: Quadruplex DNA; assay: Induction of stabilization of human c-myc G-quadruplex assessed inhibition of Taq polymerase mediated DNA polymerization at high concentration upto 20 uM by PCR-stop assay; assay type: nucleic-acid assay; details: dose microM <=20
# Procedure, shortened: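 PCR-stop assay. Probe (0–20 µM) was added to 1x PCR buffer containing 10 pmol c-myc template, 10 pmol c-myc rev primer, 0.2 mM dNTPs and 1.5 units Taq polymerase. Products were resolved on 15% non-denaturing polyacrylamide gels in 1× TBE. A mutant c-myc oligomer unable to fold served as control.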
# [6] = Cytotoxicity against human HCCC9810 cells assessed as reduction in cell viability incubated for 72 hr by CCK8 assay; assay type: cell-based; details: HCCC9810, 72 h
# Procedure, shortened: (§2)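 HCCC-9810, RBE and 293T cells exposed to probe at 0–100 µM for 72 h. Viable cells quantified by CCK-8 assay.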
# [7] = Cytotoxicity against human RBE cells assessed as reduction in cell viability incubated for 72 hr by CCK8 assay; assay type: cell-based; procedure, shortened: as §2
# [8] = system: HEK-293T; assay: Cytotoxicity against human 293T cells assessed as reduction in cell viability incubated for 72 hr by CCK8 assay; assay type: cell-based; procedure, shortened: as §2
# [9] = system: Quadruplex DNA; assay: Competitive binding affinity to human c-myc G-quadruplex DNA assessed as increase in fluorescence in presence of ssDNA and dsDNA at 1 uM by fluorescence titration analysis; assay type: nucleic-acid assay
# Procedure, shortened: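 Competition titration: probe at 1 µM with 20 µM ds26 duplex DNA, then stepwise addition of c-myc G-quadruplex DNA, in 10 mM Tris-HCl, 60 mM KCl, pH 7.4. Read-out was fluorescence emission.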
# [10] = system: Quadruplex DNA; assay: Binding affinity to human c-myc G-quadruplex DNA assessed as increase in fluorescence in presence of BSA/HSA at 1 uM by fluorescence titration analysis; assay type: nucleic-acid assay
# Procedure, shortened: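 Probe fluorescence followed with increasing BSA or HSA as interfering proteins, in the same Tris-HCl/KCl pH 7.4 titration system.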
# [11] = system: Quadruplex DNA; assay: Inhibition of hemin binding to human c-myc G4 quadruplex DNA by measuring peroxidase activity within 30 at 415 nm by G4/hemin peroxidase inhibition assay; assay type: nucleic-acid assay
# Procedure, shortened: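 G4/hemin peroxidase assay in 10 mM Tris-HCl, 60 mM KCl, pH 7.4, with c-myc 0.4 µM, hemin 0.8 µM, ABTS²⁻ 0.18 mM and H₂O₂ 0.06 mM, across varied probe concentrations. Oxidized ABTS product followed by absorbance at 415 nm over 30 min.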
# [12] = system: Quadruplex DNA; assay: Binding affinity to human c-myc G-quadruplex DNA with TTGA GGG T GGG TA GGG T GGG TAAA flanking loops assessed as relative fluorescence intensity at 1 uM measured at pH 7.4 by fluorescent titration; assay type: nucleic-acid assay
# [13] = system: Quadruplex DNA; assay: Binding affinity to human c-myc G-quadruplex DNA with TTG AATGGG TGGGT AGGGT GGGT AAA flanking loops assessed as relative fluorescence intensity at 1 uM measured at pH 7.4 by fluorescent titration; assay type: nucleic-acid assay
# [14] = system: Quadruplex DNA; assay: Binding affinity to human c-myc G-quadruplex DNA with TTG AGGG TAAGGGT AGGGT GGGT AAA flanking loops assessed as relative fluorescence intensity at 1 uM measured at pH 7.4 by fluorescent titration; assay type: nucleic-acid assay
# [15] = system: Quadruplex DNA; assay: Binding affinity to human c-myc G-quadruplex DNA with TTG AGGG TGGGT AATGGGT GGGT AAA flanking loops assessed as relative fluorescence intensity at 1 uM measured at pH 7.4 by fluorescent titration; assay type: nucleic-acid assay
# [16] = system: Quadruplex DNA; assay: Binding affinity to human c-myc G-quadruplex DNA with TTG AGGG TGGGT AGGGT ATGGGT AAA flanking loops assessed as relative fluorescence intensity at 1 uM measured at pH 7.4 by fluorescent titration; assay type: nucleic-acid assay
# [17] = system: Quadruplex DNA; assay: Binding affinity to human c-myc G-quadruplex DNA with TTG AGGG TGGGT AGGGT GGGT AAATA flanking loops assessed as relative fluorescence intensity at 1 uM measured at pH 7.4 by fluorescent titration; assay type: nucleic-acid assay
# [18] = system: Quadruplex DNA; assay: Binding affinity to human c-myc G-quadruplex DNA with AGGG TGGGT AGGGT GGGT AAA flanking loops assessed as relative fluorescence intensity at 1 uM measured at pH 7.4 by fluorescent titration; assay type: nucleic-acid assay
# [19] = system: Quadruplex DNA; assay: Binding affinity to human c-myc G-quadruplex DNA with TTG AGGG TGGGT AGGGT GGGT flanking loops assessed as relative fluorescence intensity at 1 uM measured at pH 7.4 by fluorescent titration; assay type: nucleic-acid assay
# [20] = system: Quadruplex DNA; assay: Binding affinity to human c-myc G-quadruplex DNA with 4-aminopurine substitution assessed as fluorescence intensity; assay type: nucleic-acid assay
# Procedure, shortened: (§3)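 2-aminopurine-labelled c-myc G-quadruplex DNA held at 2 µM in 10 mM Tris-HCl, pH 7.4, 60 mM KCl. Probe or hemin added gradually, and 2-Ap fluorescence intensity monitored.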
# [21] = system: Quadruplex DNA; assay: Binding affinity to human c-myc G-quadruplex DNA with 13-aminopurine substitution assessed as fluorescence intensity; assay type: nucleic-acid assay; procedure, shortened: as §3
# [22] = system: Quadruplex DNA; assay: Binding affinity to human c-myc G-quadruplex DNA with 22-aminopurine substitution assessed as fluorescence intensity; assay type: nucleic-acid assay; procedure, shortened: as §3
# [23] = system: Quadruplex DNA; assay: Binding affinity to human c-myc G-quadruplex DNA with 4-aminopurine substitution assessed as fluorescence intensity in presence of hemin; assay type: nucleic-acid assay; procedure, shortened: as §3
# [24] = system: Quadruplex DNA; assay: Binding affinity to human c-myc G-quadruplex DNA with 13-aminopurine substitution assessed as fluorescence intensity in presence of hemin; assay type: nucleic-acid assay; procedure, shortened: as §3
# [25] = system: Quadruplex DNA; assay: Binding affinity to human c-myc G-quadruplex DNA with 22-aminopurine substitution assessed as fluorescence intensity in presence of hemin; assay type: nucleic-acid assay; procedure, shortened: as §3
# [26] = system: Quadruplex DNA; assay: Binding affinity to human c-myc G-quadruplex DNA assessed as displacement of fluorescent labelled compound by measuring decrease in emission in presence of hemin by FID assay; assay type: nucleic-acid assay
# [27] = system: Quadruplex DNA; assay: Binding affinity to G-quadruplex DNA in human HCCC9810 cells increase in fluorescence intensity at 20 uM by confocal fluorescence microscopy; assay type: cell-based
# Procedure, shortened: (§4)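 Live HCCC-9810 cells stained 0.5 h with probe at 20 µM together with DAPI (5 mg/mL) as nuclear counterstain. Imaged by confocal fluorescence microscopy. Intracellular location is assigned from co-staining with DAPI, and uptake is judged from fluorescence intensity within the cells.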
# [28] = system: Quadruplex DNA; assay: Binding affinity to G-quadruplex DNA in human HCCC9810 cells increase in fluorescence intensity in cytoplasm at 20 uM by confocal fluorescence microscopy; assay type: cell-based; procedure, shortened: as §4
# [29] = system: Quadruplex DNA; assay: Effect on topology of human c-myc G-quadruplex DNA assessed as change in conformation at 265 nm by circular dichroism spectroscopy
# [30] = system: Quadruplex DNA; assay: Binding affinity to human c-myc G-quadruplex DNA in Tris Hcl buffer assessed as increase in fluorescence intensity at 545 nm at 0 to 0.8 uM measured at pH 7.4 by fluorescence emission analysis; details: dose microM 0-0.8
smiles,measurement,setting,value
COCCOCCOCCn1c2ccccc2c2cc(/C=C/c3cccc[n+]3C)ccc21.[I-],Activity,[1],Active
same,Time,[2],3.87 nanoseconds
same,Activity,[3],Active
same,Activity,[4],inactive
same,Activity,[5],Active
same,IC50,[6],> 40 µM
same,IC50,[7],> 40 µM
same,IC50,[8],40 µM
same,Activity,[9],Active
same,Activity,[10],Active
same,Activity,[11],inactive
same,Flu intensity,[12],695
same,Flu intensity,[13],702
same,Flu intensity,[14],910
same,Flu intensity,[15],632
same,Flu intensity,[16],570
same,Flu intensity,[17],852
same,Flu intensity,[18],846
same,Flu intensity,[19],861
same,Activity,[20],Active
same,Activity,[21],Active
same,Activity,[22],Active
same,Activity,[23],inactive
same,Activity,[24],inactive
same,Activity,[25],inactive
same,Activity,[26],inactive
same,Activity,[27],Active
same,Activity,[28],Active
same,Activity,[29],inactive
same,Activity,[30],Active
